Screening results (PubChem)
Tn7 DDE FP: inhibitors of Tn7 peptide binding to fibrin DD(E), primary screen, biochemical, fluorescence polarization, human fibrin, Tn7 probe; Fibrinogen beta chain (Homo sapiens), P02675; FP displacement of FITC-Tn7 peptide from fibrin DD(E); 0% = median of compound wells per plate; inhibition, % at 8.3 µM; 370,000 compounds, 0.13% hits;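 active = inhibition above the mean of compounds falling within the control limits plus 3 SD of them, cut at about 14% in these data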
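Assay system: Fibrin-DD(E) protein isolated from polymerized human fibrin clots; read-out basis: percent inhibition; medium: Tris/NaCl/CaCl2 buffer, pH 7.8; signal: FP measurement; incubation: 10 min plus 3 h, room temperature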
PLCg1 inh: PLC-gamma1 enzyme inhibitors, primary screen, biochemical, fluorescence, purified enzyme; 1-phosphatidylinositol 4,5-bisphosphate phosphodiesterase gamma-1 (Homo sapiens), P19174; fluorogenic substrate; inhibition, % at 12.2 µM; 370,000 compounds, 0.84% hits; AID 720700, 2013
ADAM10 inh: human ADAM10 inhibitors, primary screen, biochemical, QFRET, HTS; recombinant ADAM10, EDANS/DABCYL FRET peptide cleavage, 3 h; Disintegrin and metalloproteinase domain-containing protein 10 (Homo sapiens), O14672; 370,000 compounds, 0.62% hits; inhibition, % at 7 µM; AID 720582, 2013;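 active = inhibition above a per-campaign cutoff equal to the mean of compounds falling between control-based bounds plus 3 SD, cut at about 20% in these data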
Target sequence (O14672 214-748 limits assumed): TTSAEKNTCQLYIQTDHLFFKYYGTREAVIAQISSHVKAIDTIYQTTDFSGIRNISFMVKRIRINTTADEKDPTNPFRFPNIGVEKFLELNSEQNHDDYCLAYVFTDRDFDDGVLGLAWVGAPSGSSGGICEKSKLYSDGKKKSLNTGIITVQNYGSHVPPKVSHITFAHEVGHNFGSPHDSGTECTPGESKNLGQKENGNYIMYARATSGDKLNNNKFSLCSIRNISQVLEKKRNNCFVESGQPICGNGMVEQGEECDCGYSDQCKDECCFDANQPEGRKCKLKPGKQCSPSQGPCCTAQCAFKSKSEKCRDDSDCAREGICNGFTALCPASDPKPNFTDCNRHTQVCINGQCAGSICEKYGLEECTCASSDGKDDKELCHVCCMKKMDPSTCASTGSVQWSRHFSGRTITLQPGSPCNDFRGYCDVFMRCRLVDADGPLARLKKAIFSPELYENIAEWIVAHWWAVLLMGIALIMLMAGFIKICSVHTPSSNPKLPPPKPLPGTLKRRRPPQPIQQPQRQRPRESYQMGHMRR
PLCb3 inh: human PLC-beta3 inhibitors, primary screen, biochemical, fluorescence; 1-phosphatidylinositol 4,5-bisphosphate phosphodiesterase beta-3 (Homo sapiens), Q01970; Purified PLC-beta3, fluorogenic substrate; inhibition, % at 12.2 µM; 370,000 compounds, 0.18% hits; AID 720704, 2013; in the data active = inhibition above about 11%
Tn6 DDE FP: inhibitors of Tn6 peptide binding to fibrin DD(E), primary screen, biochemical, fluorescence polarization, human fibrin, Tn6 probe | Fibrin DD(E) TRITC-Tn6 fluorescence polarization displacement | inhibition, % at 8.3 µM | 370,000 compounds, 0.21% hits;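 active = inhibition above a per-campaign cutoff: mean of compounds within control limits plus 3 SD, cut at about 15% in these data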
ADAM17 inh: ADAM17 inhibitors, primary screen, biochemical, QFRET; Disintegrin and metalloproteinase domain-containing protein 17 (Homo sapiens), P78536; recombinant ADAM17, EDANS/DABCYL FRET peptide cleavage; inhibition, % at 6.95 µM; 370,000 compounds, 0.83% hits;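 active = inhibition above the mean of compounds lying between control limits plus 3 SD, set per campaign, cut at about 8.5% in these data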
PLCgamma1 ctr: PLC-gamma1 enzyme inhibitors, counter-screen for PLC-beta3 inhibitor project, biochemical, fluorescence. shares compounds with PLCg1 inh. purified PLC-gamma1, fluorogenic substrate. inhibition, % at 12.3 µM. 3,300 compounds, 3.1% hits. AID 743258, 2014
PLCb3 confirm: PLC-beta3 inhibitor confirmation, biochemical, fluorescence, purified enzyme. fluorogenic substrate fluorescence. 3,300 compounds, 1% hits. AID 743261, 2014. inhibition, % at 12.3 µM. shares compounds with PLCg1 inh; in the data active = inhibition above about 11%
Of the large screens only hits and unclear results are named; the others gave an inactive call (follow-up assays come after a bar, where shown). Compounds with a hit are over-represented: about 2.3% of the library has one in this group of screens. Cut-off read from the data, not from the text of the source, unless noted: active = inhibition above about 9.5%; inactive = the rest.

COP(=O)(OC)C(NC(=O)OCc1ccccc1)C(C)C (centres undefined)	none
CCCN(CC1CC1)c1nc(C)nc2c1nnn2Cc1ccccc1	none
COc1cc(NS(=O)(=O)c2ccc(NC(=S)NC(C)=O)cc2)nc(OC)n1	PLCg1 inh 16, PLCb3 inh 14 | PLCgamma1 ctr inactive | PLCb3 confirm inactive
O=C(Nc1ccc(Cl)c(Cl)c1)C1CCN(c2nnc(-n3cccc3)s2)CC1	none
CCOc1ccc(N(CC(=O)NC2CCCC2)C(=O)CCCC(=O)Nc2ccccn2)cc1	PLCb3 inh 15 | PLCgamma1 ctr inactive | PLCb3 confirm inactive
O=C(NC(Cc1c[nH]c2ccccc12)C(=O)O)c1cccs1 (centres undefined)	none
Cc1ccc(NC(=O)C2CCCN2S(=O)(=O)c2cccnc2)cc1C (centres undefined)	none
COC(=O)[C@]12CCCCC=C1N(Cc1cccc3ccccc13)C(=O)[C@H](CC(=O)NCc1ccc(C)o1)C2	none
COc1ccc(-c2ccccc2C2=CC(=O)CC(C)(C)C2=O)cc1	none
O=C(COC(=O)c1n[nH]c2ccccc12)Nc1cccc(S(=O)(=O)N2CCOCC2)c1	none
CCCCCCCCN1C(=O)[C@@H](CC(=O)NCc2cccc3ccccc23)C[C@@]2(C(=O)OC)C1=C[C@H](COCc1ccccc1)O[C@@H]2C	none
COc1ccc(NC(=O)C(c2ccc(OC)cc2)N(C)C(=O)Cc2cccs2)cc1 (centres undefined)	none
CCOC(=O)C1CCN(C(=O)COc2ccc(Br)cc2)CC1	PLCg1 inh 11 | PLCgamma1 ctr inactive | PLCb3 confirm inactive
CN(C)CCCN(CCCN(C)C)C(=S)Nc1ccc(S(=O)(=O)N2CCOCC2)cc1	PLCg1 inh 11 | PLCgamma1 ctr inactive | PLCb3 confirm inactive
Cc1ccccc1NC(=O)Nc1ccc(C(F)(F)F)cc1	PLCg1 inh 13, PLCb3 inh 12 | PLCgamma1 ctr inactive | PLCb3 confirm inactive
COc1cc(NC(=O)Nc2ccc3c(c2)OCO3)cc(OC)c1OC	none
COC(=O)c1ccc(NC(=O)CN2CCN(c3ccccn3)CC2)cc1	PLCg1 inh 9.9 | PLCgamma1 ctr inactive | PLCb3 confirm inactive
O=C(CN1CCCCCC1)N/N=C/c1cccs1	PLCg1 inh 16 | PLCgamma1 ctr inactive | PLCb3 confirm inactive
Cc1nn(Cc2ccc(C(=O)Nc3nc4c(C)cccc4s3)o2)c(C)c1Br	none
CC12CCC(C/C1=N/O)C2(C)C (centres undefined)	PLCg1 inh 10 | PLCgamma1 ctr inactive | PLCb3 confirm inactive
O=C1CCC(=O)N1c1ccc(CSc2nc3ccccc3[nH]2)cc1	PLCg1 inh 11 | PLCgamma1 ctr inactive | PLCb3 confirm inactive
CC1(C)CC(=O)C(N=Nc2cc(C(F)(F)F)ccc2Cl)=C(O)C1	none
CCOC(=O)C1CCN(CC(O)COc2ccc(C(C)(C)CC)cc2)CC1 (centres undefined)	PLCg1 inh 12 | PLCgamma1 ctr inactive | PLCb3 confirm inactive
Cc1ccc(C)c(OCCCNCc2ccccc2)c1	PLCg1 inh 15 | PLCgamma1 ctr inactive | PLCb3 confirm inactive
COc1ccc(C2C(C(=O)NCc3ccccn3)CCC(=O)N2c2cc(OC)c(OC)c(OC)c2)cc1 (centres undefined)	PLCg1 inh 10 | PLCgamma1 ctr inactive | PLCb3 confirm inactive
Cc1cccc(-c2noc(C(C)NC(=O)c3ccco3)n2)c1 (centres undefined)	PLCg1 inh 13 | PLCgamma1 ctr inactive | PLCb3 confirm inactive
CCOC(=O)c1cnn(CCOC(=O)c2cccc(F)c2)c1NC(=O)c1cccc(F)c1	PLCg1 inh 12 | PLCgamma1 ctr inactive | PLCb3 confirm inactive
Nc1ccc2nc(CCCCCCc3nc4ccc(N)cc4[nH]3)[nH]c2c1	none
Cc1ccc(-c2nnc(SCC(=O)NC3CCCC3)n2N)cc1	PLCg1 inh 12 | PLCgamma1 ctr inactive | PLCb3 confirm inactive
COc1ccc(CSc2nc3ccccc3[nH]2)cc1	none
Cc1ccc(N2CC(C(=O)Nc3ccc(S(=O)(=O)N4CCCC4)cc3)CC2=O)cc1 (centres undefined)	PLCg1 inh 15 | PLCgamma1 ctr inactive | PLCb3 confirm inactive
COc1cc(NS(=O)(=O)c2ccc(NC(=O)CN3C(=O)c4ccccc4C3=O)cc2)nc(OC)n1	PLCg1 inh 12 | PLCgamma1 ctr inactive | PLCb3 confirm inactive
COc1ccc(-n2c(COc3ccc(C)cc3)nnc2SCC(=O)Nc2ccc(S(=O)(=O)Nc3cc(C)nc(C)n3)cc2)cc1	none
CCN(CC)C1CCN(C(=O)c2cc(COc3ccccc3SC)on2)C1 (centres undefined)	PLCg1 inh 10 | PLCgamma1 ctr inactive | PLCb3 confirm inactive
CC(=O)N1CCC(C(=O)Nc2ccc(S(=O)(=O)N3CCC(C)CC3)cc2)CC1	PLCg1 inh 9.6 | PLCgamma1 ctr inactive | PLCb3 confirm inactive
CC(=O)Nc1cnc(NC(=O)c2cccc(F)c2)cc1C	PLCb3 inh 11 | PLCgamma1 ctr inactive | PLCb3 confirm inactive
O=C(c1ccc(F)cc1Cl)N1CCC(Oc2cccnc2)CC1	none
Cc1c(CN(C)C(=O)c2ccc(Br)o2)cnn1C	PLCg1 inh 12 | PLCgamma1 ctr inactive | PLCb3 confirm inactive
COC(=O)CN(n1cnnc1)S(=O)(=O)c1ccccc1Cl	PLCg1 inh 10 | PLCgamma1 ctr inactive | PLCb3 confirm inactive
O=S1(=O)C=CCN1Cc1cn(Cc2cccc(Cl)c2)nn1	none
COC(=O)[C@]12C[C@H](CC(=O)NCCc3ccccc3OC)C(=O)N(Cc3cccc4ccccc34)C1=C[C@H](C(C)(C)C)O[C@@H]2C	none
O=C(CN1CCN(c2ccccn2)CC1)Nc1ccccc1	none
